Measured values from ChEMBL document CHEMBL5532690, “Antitubercular activity of 2-mercaptobenzothiazole derivatives targeting Mycobacterium tuberculosis type II NADH dehydrogenase” (RSC Med Chem, 2024).
Converted amounts (≈) assume the structure as drawn. The source made the active and inactive calls. The rule behind the calls is not given here.

Legend:
[1] = test system: Mycobacterium tuberculosis; experiment: Antitubercular activity against Mycobacterium tuberculosis H37Ra assessed as inhibition of intracellular ATP synthesis incubated for 24 hrs by BacTiter-Glo microbial cell viability assay; type: functional, organism-based
Outline: (§1)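 Mid-log cultures were adjusted to OD600 0.05 and exposed to compounds at 37 °C for 24 h. BacTiter-Glo reagent was then added for 12 min and luminescence was read. H37Ra and BCG were grown in 7H9 with glycerol, Tween 80 and ADS. mc2 6230 was grown with tyloxapol plus methionine, leucine, arginine and pantothenate. Values are the mean of triplicates.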

[2] = test system: Mycobacterium tuberculosis; experiment: Antitubercular activity against Mycobacterium tuberculosis H37Rv mc2 6230 assessed as inhibition of intracellular ATP synthesis incubated for 24 hrs by BacTiter-Glo microbial cell viability assay; type: functional, organism-based; conditions: H37Rv mc2 6230, 24 h; outline: as §1
[3] = test system: Mycobacterium tuberculosis; experiment: Antitubercular activity against Mycobacterium tuberculosis H37Rv mc2 6230 measured after 10 days by liquid broth microdilution assay; type: functional; conditions: H37Rv mc2 6230, 240 h, time 10 day
Outline: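 Broth microdilution in 7H9 with glycerol, ADS and 0.05% tyloxapol, supplemented with L-methionine, L-leucine (50 mg L−1 each), L-arginine (200 mg L−1) and D-pantothenate (24 mg L−1). Inoculum was diluted to OD600 0.005 (1.0 × 10^6 CFU ml−1) and added to two-fold serial dilutions. After 10 days at 37 °C, MIC was the lowest concentration without visible turbidity.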

[4] = test system: Mycobacterium tuberculosis; experiment: Antitubercular activity against Mycobacterium tuberculosis H37Ra measured after 10 days by liquid broth microdilution assay; type: functional; conditions: 240 h, time 10 day
Outline: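 Broth microdilution in 7H9 with 0.2% glycerol, 0.05% Tween 80 and 10% ADS. Mid-log cultures (OD600 0.4–0.6) were diluted to OD600 0.005 (1.0 × 10^6 CFU ml−1) and added to two-fold serial compound dilutions. Plates were incubated at 37 °C for 10 days and read visually. MIC was the lowest concentration with no turbidity.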

[5] = Cytotoxicity against human HepG2 cells assessed as reduction in cell viability by MTT assay; type: toxicity, cell-based
Outline: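 HepG2 cells in DMEM with 10% FBS, streptomycin, penicillin, 10 mM HEPES and 2 mM L-glutamine were seeded at 1 × 10^4 cells/well and incubated for 24 h (37 °C, 5% CO2). […] two-fold dilutions spanning 1000–0.48 μg ml−1 were applied. MTT (2.5 mg ml−1 in PBS) was added; formazan was dissolved in DMSO and read at 570 nm. CC50 = 50% viability loss. Triplicates.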

[6] = Selectivity index, ratio of CC50 for cytotoxicity against human HepG2 cells to MIC90 for antitubercular activity against Mycobacterium tuberculosis; type: toxicity, cell-based; conditions: read-out: Selectivity Index
Outline: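 Selectivity index calculated as HepG2 MTT CC50 divided by MIC90.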

[7] = test system: Mycobacterium tuberculosis; experiment: Bactericidal activity against Mycobacterium tuberculosis H37Rv mc2 6230 assessed as reduction in bacterial load measured after 5 days; type: functional, organism-based; conditions: time 5.0 day
Outline: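 Mid-log bacilli in supplemented 7H9 were adjusted to OD600 0.005 and exposed to a range of concentrations for 5 days at 37 °C. Cultures were 10-fold serially diluted and spotted on 7H10 agar, which was incubated for 3–4 weeks for CFU counts. MBC90 was a 90% fall from the initial inoculum. Triplicates; Student's t-test.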

[8] = test system: Mycobacterium tuberculosis; experiment: Bactericidal activity against Mycobacterium tuberculosis H37Rv mc2 6230 assessed as reduction in bacterial load at 4 times MIC measured after 5 days; type: functional, organism-based; conditions: time 5.0 day

In the case of `O=C(CSc1nc2ccc(C(F)(F)F)cc2s1)NC1CCCCC1`, the IC50 [1] is reported as 30.9 µg/mL (≈ 82.5 µM), the IC50 [2] is reported as 51 µg/mL (≈ 136 µM) and the MIC90 [3] is reported as 64 µg/mL (≈ 171 µM). The MIC90 [4] was 32 µg/mL (≈ 85.5 µM).
`O=C(CSc1nc2ccc(Br)cc2s1)NC1CCCCC1` gave an IC50 [1] of 34.4 µg/mL (≈ 89.2 µM), an IC50 [2] of 49.8 µg/mL (≈ 129 µM) and an MIC90 [3] of 32 µg/mL (≈ 83 µM). It also gave an MIC90 [4] of 64 µg/mL (≈ 166 µM).
For `O=C(CSc1nc2ccc(F)cc2s1)NC1CCCCC1`, the IC50 [1] was 36.5 µg/mL (≈ 113 µM), the IC50 [2] was 56.9 µg/mL (≈ 175 µM) and the MIC90 [3] was 4 µg/mL (≈ 12.3 µM). For the same molecule, the MIC90 [4] was 16 µg/mL (≈ 49.3 µM).
`O=C(CSc1nc2ccc(OC(F)(F)F)cc2s1)NC1CCCCC1` showed an IC50 [1] of 23.4 µg/mL (≈ 59.9 µM), an IC50 [2] of 66.2 µg/mL (≈ 170 µM) and an MIC90 [3] of 32 µg/mL (≈ 82 µM). It also gave an MIC90 [4] of 64 µg/mL (≈ 164 µM).
Work on `CO[C@H]1/C=C/O[C@@]2(C)Oc3c(C)c(O)c4c(O)c(c(/C=N/N5CCN(C)CC5)c(O)c4c3C2=O)NC(=O)/C(C)=C\C=C\[C@H](C)[C@H](O)[C@@H](C)[C@@H](O)[C@@H](C)[C@H](OC(C)=O)[C@@H]1C` [RIFAMPIN] yielded an MIC90 [3] of 0.03 µg/mL (≈ 0.0365 µM) and an MIC90 [4] of 0.015 µg/mL (≈ 0.0182 µM).
For `CC/C(=C(\c1ccccc1)c1ccc(OCCN(C)C)cc1)c1ccccc1` [TAMOXIFEN], the CC50 [5] was 6.15 µg/mL (≈ 16.6 µM).
For `CC(C)/N=c1\cc2n(-c3ccc(Cl)cc3)c3ccccc3nc-2cc1Nc1ccc(Cl)cc1` [CLOFAZIMINE], the selectivity ratio [6] was 223, the CC50 [5] was 49 µg/mL (≈ 104 µM) and the MIC90 [3] was 0.25 µg/mL (≈ 0.528 µM). For the same molecule, the MIC90 [4] was 0.25 µg/mL (≈ 0.528 µM).
For `O=C(CSc1nc2c(Br)cc(F)cc2s1)NC1CCCCC1`, the IC50 [1] was 18.7 µg/mL (≈ 46.3 µM), the Activity [7] was “Dose-Dependent Effect” and the Activity [8] was “Active”. It also gave a selectivity ratio [6] of 5.58, a CC50 [5] of 89.4 µg/mL (≈ 222 µM) and an IC50 [2] of 14.7 µg/mL (≈ 36.4 µM). The MIC90 [3] was 8 µg/mL (≈ 19.8 µM) and the MIC90 [4] was 8 µg/mL (≈ 19.8 µM).
`O=C(CSc1nc2c(Br)cc(C(F)(F)F)cc2s1)NC1CCCCC1` gave an IC50 [1] of 25.7 µg/mL (≈ 56.7 µM), an IC50 [2] of 56 µg/mL (≈ 124 µM) and an MIC90 [3] of 64 µg/mL (≈ 141 µM). For the same molecule, the MIC90 [4] was 64 µg/mL (≈ 141 µM).
Molecule `O=C(CSc1nc2ccccc2s1)NC1CCCCC1` has an IC50 [1] of 26.6 µg/mL (≈ 86.9 µM), an IC50 [2] of 40.6 µg/mL (≈ 133 µM) and an MIC90 [3] of 64 µg/mL (≈ 209 µM). The MIC90 [4] was 64 µg/mL (≈ 209 µM).
`O=C(CSc1nc2ccc(Cl)cc2s1)NC1CCCCC1` showed an IC50 [1] of 48.6 µg/mL (≈ 143 µM), an IC50 [2] of 38.2 µg/mL (≈ 112 µM) and an MIC90 [3] of 16 µg/mL (≈ 46.9 µM). It also gave an MIC90 [4] of 32 µg/mL (≈ 93.9 µM).
`Cc1ccc2nc(SCC(=O)NC3CCCCC3)sc2c1` gave an IC50 [1] of 14.1 µg/mL (≈ 43.9 µM), an IC50 [2] of 34.9 µg/mL (≈ 109 µM) and an MIC90 [3] of 32 µg/mL (≈ 99.8 µM). The MIC90 [4] was 32 µg/mL (≈ 99.8 µM).
With `Cc1cc(C)c2nc(SCC(=O)NC3CCCCC3)sc2c1` the IC50 [1] was 16.3 µg/mL (≈ 48.7 µM), the Activity [7] was “Dose-Dependent Effect” and the Activity [8] was “Active”. The selectivity ratio [6] was 15.4, the CC50 [5] was 247 µg/mL (≈ 739 µM) and the IC50 [2] was 16.3 µg/mL (≈ 48.7 µM). It also gave an MIC90 [3] of 8 µg/mL (≈ 23.9 µM) and an MIC90 [4] of 8 µg/mL (≈ 23.9 µM).
Molecule `O=C(CSc1nc2ccccc2c(=O)[nH]1)NC1CCCCC1` has an IC50 [1] of 8.55 µg/mL (≈ 26.9 µM), a selectivity ratio [6] of 391 and a CC50 [5] of 48.8 µg/mL (≈ 154 µM). For the same molecule, the IC50 [2] was 2.23 µg/mL (≈ 7.01 µM), the MIC90 [3] was 0.5 µg/mL (≈ 1.58 µM) and the MIC90 [4] was 0.5 µg/mL (≈ 1.58 µM).
Work on `O=C(CSc1nc2ccc([N+](=O)[O-])cc2s1)NC1CCCCC1` yielded an IC50 [1] of 36.3 µg/mL (≈ 103 µM), an IC50 [2] of 24.4 µg/mL (≈ 69.6 µM) and an MIC90 [3] of 16 µg/mL (≈ 45.5 µM). It also gave an MIC90 [4] of 16 µg/mL (≈ 45.5 µM).
With `CC(C)c1ccc2nc(SCC(=O)NC3CCCCC3)sc2c1` the IC50 [1] was 9.35 µg/mL (≈ 26.8 µM), the Activity [7] was “Dose-Dependent Effect” and the Activity [8] was “Active”. For the same molecule, the selectivity ratio [6] was 26.5, the CC50 [5] was 423 µg/mL (≈ 1210 µM) and the IC50 [2] was 9.35 µg/mL (≈ 26.8 µM). The MIC90 [3] was 4 µg/mL (≈ 11.5 µM) and the MIC90 [4] was 4 µg/mL (≈ 11.5 µM).
In the case of `O=C(CSc1nc2c(Br)cc(OC(F)(F)F)cc2s1)NC1CCCCC1`, the IC50 [1] is reported as 36.6 µg/mL (≈ 77.9 µM), the IC50 [2] is reported as 35.8 µg/mL (≈ 76.3 µM) and the MIC90 [3] is reported as 128 µg/mL (≈ 273 µM). The MIC90 [4] was 128 µg/mL (≈ 273 µM).
`O=C(CSc1nc2c(ccc3ccccc32)s1)NC1CCCCC1` showed an IC50 [1] of 36.6 µg/mL (≈ 103 µM), an IC50 [2] of 33 µg/mL (≈ 92.5 µM) and an MIC90 [3] of 128 µg/mL (≈ 359 µM). It also gave an MIC90 [4] of 128 µg/mL (≈ 359 µM).
With `C=C(C)[C@H]1Cc2c(ccc3c2O[C@@H]2COc4cc(OC)c(OC)cc4[C@@H]2C3=O)O1` [ROTENONE] the MIC90 [3] was > 64 µg/mL and the MIC90 [4] was > 64 µg/mL.
For `NNC(=O)c1ccncc1` [ISONIAZID], the MIC90 [3] was 0.06 µg/mL (≈ 0.438 µM) and the MIC90 [4] was 0.015 µg/mL (≈ 0.109 µM).
